Reference: ChEMBL document CHEMBL2384909, “Development of Novel Alkene Oxindole Derivatives As Orally Efficacious AMP-Activated Protein Kinase Activators” (ACS Med Chem Lett, 2013)

Columns and labels:
[1] = target: T1, 5'-AMP-activated protein kinase catalytic subunit alpha-1 (Homo sapiens, UniProt Q13131); assay: Activation of recombinant AMPK alpha1 (1 to 394) (unknown origin) at 20 ug/mL after 2 hrs by scintillation proximity assay relative to PT1
Target sequence in this assay (Q13131 whole entry, looked up): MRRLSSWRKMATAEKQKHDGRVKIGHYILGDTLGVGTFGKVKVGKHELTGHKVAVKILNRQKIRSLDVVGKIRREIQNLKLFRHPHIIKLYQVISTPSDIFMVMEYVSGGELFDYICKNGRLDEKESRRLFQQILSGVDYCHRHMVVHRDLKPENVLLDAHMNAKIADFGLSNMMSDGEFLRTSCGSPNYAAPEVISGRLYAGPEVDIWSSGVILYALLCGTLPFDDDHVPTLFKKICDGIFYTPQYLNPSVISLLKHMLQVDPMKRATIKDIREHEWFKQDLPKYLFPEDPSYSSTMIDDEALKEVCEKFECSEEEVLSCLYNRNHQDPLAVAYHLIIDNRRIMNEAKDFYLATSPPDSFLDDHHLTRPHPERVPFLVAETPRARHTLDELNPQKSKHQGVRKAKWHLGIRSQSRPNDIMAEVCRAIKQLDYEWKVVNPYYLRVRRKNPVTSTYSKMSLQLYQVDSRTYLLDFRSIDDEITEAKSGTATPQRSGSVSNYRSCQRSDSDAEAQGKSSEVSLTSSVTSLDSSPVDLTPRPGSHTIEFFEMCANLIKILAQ

[2] = target: AMPK alpha2/beta1/gamma1 (Homo sapiens) (UniProt P54646+P54619+Q9Y478); assay: Activation of recombinant AMPK alpha2beta1gamma1 (unknown origin) at 20 ug/mL after 2 hrs by scintillation proximity assay relative to AMP; format: protein-complex assay
AMPK alpha2/beta1/gamma1 = AMPK alpha2/beta1/gamma1 (Homo sapiens, UniProt P54619+P54646+Q9Y478); assay: Activation of recombinant AMPK alpha2beta1gamma1 (unknown origin) after 2 hrs by scintillation proximity assay; format: protein-complex assay
Procedure, shortened: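 Activation of bacterially expressed AMPK α2β1γ1 was measured by scintillation proximity assay. Efficacy is expressed relative to AMP.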

L6 [3] = assay: Induction of AMPK-mediated ACC phosphorylation in rat L6 cells by Western blotting analysis; format: cell-based
L6 [4] = assay: Induction of AMPK phosphorylation in rat L6 cells by Western blotting analysis; format: cell-based
[5] = target: T1, 5'-AMP-activated protein kinase catalytic subunit alpha-1; assay: Activation of recombinant AMPK alpha1 (1 to 394) (unknown origin) after 2 hrs by scintillation proximity assay
Target sequence in this assay (Q13131 whole entry): as the sequence (Q13131 whole entry, looked up) above

[6] = target: 5'-AMP-activated protein kinase catalytic subunit alpha-2 (Homo sapiens, UniProt P54646); assay: Activation of human AMPK alpha2 (1 to 398) expressed in African green monkey COS7 cells; format: cell-based, COS-7
[7] = target: T1, 5'-AMP-activated protein kinase catalytic subunit alpha-1; assay: Activation of human AMPK alpha1 (1 to 394) expressed in African green monkey COS7 cells; format: cell-based, COS-7
Target sequence in this assay (Q13131 whole entry): as the sequence (Q13131 whole entry, looked up) above

[8] = Activation of AMPK in rat primary hepatocytes assessed as inhibition of fatty acid biosynthesis by 14C-acetate incorporation assay; format: cell-based; details: Hepatocyte
[9] = Activation of partially purified rat liver AMPK assessed as 33P-phosphorylation of SAMS peptide
Mus musculus = assay: Antidiabetic activity in diet-induced obese C57BL/6J mouse assessed as reduction in plasma triglyceride at 150 mg/kg, po qd for 4 weeks (reference value: 0.62 +/- 0.02 mM); format: functional

Sequence of AMPK alpha2/beta1/gamma1 (Homo sapiens) (P54619 whole entry partner): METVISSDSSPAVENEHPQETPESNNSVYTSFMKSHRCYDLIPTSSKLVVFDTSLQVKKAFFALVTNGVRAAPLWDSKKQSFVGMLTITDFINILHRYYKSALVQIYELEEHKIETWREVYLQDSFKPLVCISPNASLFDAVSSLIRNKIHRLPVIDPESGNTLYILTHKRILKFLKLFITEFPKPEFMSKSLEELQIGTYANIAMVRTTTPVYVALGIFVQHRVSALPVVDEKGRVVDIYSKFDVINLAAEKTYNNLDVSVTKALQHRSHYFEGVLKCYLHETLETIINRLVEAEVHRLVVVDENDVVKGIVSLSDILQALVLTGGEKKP
Sequence of AMPK alpha2/beta1/gamma1 (Homo sapiens) (P54646 whole entry): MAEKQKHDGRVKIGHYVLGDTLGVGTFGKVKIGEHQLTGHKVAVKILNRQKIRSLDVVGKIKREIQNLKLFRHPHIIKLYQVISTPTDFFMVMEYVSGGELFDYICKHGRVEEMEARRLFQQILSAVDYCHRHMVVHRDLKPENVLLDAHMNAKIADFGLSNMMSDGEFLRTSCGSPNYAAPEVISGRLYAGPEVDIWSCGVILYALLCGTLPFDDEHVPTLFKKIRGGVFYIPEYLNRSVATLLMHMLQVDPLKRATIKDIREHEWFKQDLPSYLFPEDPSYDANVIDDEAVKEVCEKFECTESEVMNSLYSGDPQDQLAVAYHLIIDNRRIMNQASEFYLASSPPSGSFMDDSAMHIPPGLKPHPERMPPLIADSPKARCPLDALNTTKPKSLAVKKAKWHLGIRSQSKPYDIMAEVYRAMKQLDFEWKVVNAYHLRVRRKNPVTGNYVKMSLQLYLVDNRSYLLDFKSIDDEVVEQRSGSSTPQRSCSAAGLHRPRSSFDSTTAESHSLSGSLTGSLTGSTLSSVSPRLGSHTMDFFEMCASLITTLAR
Sequence of AMPK alpha2/beta1/gamma1 (Homo sapiens) (Q9Y478 2-270 partner limits assumed): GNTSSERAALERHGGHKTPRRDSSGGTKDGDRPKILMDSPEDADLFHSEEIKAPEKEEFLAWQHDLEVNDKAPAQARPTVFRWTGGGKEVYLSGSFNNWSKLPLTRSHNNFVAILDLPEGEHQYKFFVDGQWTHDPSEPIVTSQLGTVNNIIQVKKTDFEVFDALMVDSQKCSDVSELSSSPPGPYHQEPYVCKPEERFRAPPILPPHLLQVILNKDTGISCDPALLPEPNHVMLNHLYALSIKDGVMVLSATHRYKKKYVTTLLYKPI
Sequence of AMPK alpha2/beta1/gamma1 (P54646 whole entry): as the sequence (P54646 whole entry) above
Sequence of AMPK alpha2/beta1/gamma1 (P54619 whole entry): as the sequence (P54619 whole entry partner) above
Sequence of AMPK alpha2/beta1/gamma1 (Q9Y478 whole entry): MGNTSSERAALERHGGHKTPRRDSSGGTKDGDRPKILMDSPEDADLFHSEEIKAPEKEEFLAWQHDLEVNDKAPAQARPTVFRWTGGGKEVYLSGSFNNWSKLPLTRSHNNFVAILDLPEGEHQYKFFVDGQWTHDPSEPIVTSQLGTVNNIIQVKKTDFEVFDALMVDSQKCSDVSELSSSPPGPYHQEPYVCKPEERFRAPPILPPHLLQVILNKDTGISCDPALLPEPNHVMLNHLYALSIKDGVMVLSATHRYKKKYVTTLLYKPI
Sequence of 5'-AMP-activated protein kinase catalytic subunit alpha-2 (P54646 whole entry): as the sequence (P54646 whole entry) above

| Structure (SMILES) | Activity [1] [%] | Efficacy [2] [%] | EC50 (AMPK alpha2/beta1/gamma1) [µM] | other results |
| --- | --- | --- | --- | --- |
| O=C(O)c1ccc(CN2C(=O)/C(=C(\c3ccccc3)c3ccc(Cl)cc3)c3ccccc32)nc1 |  | 75 | 9.2 |  |
| Cc1cc(-c2ccc(/C=C3\SC(=S)N(c4cccc(C(=O)O)c4)C3=O)o2)c([N+](=O)[O-])cc1C | < 50 |  |  |  |
| O=C(O)c1cccc(CN2C(=O)/C(=C(/c3ccc(Cl)cc3)C3CCCCC3)c3ccccc32)c1 |  | 103 | 4.6 |  |
| Cc1cc(-c2ccc(/C=C3\S/C(=N\c4ccc(Cl)c(C(=O)O)c4)NC3=O)o2)c([N+](=O)[O-])cc1C |  | 40 | 0.3 | EC50 [6]: 12 µM; EC50 [5]: 9.6 µM; EC50 [7]: 9 µM |
| Cc1cc(-c2ccc(/C=C3\S/C(=N\c4cccc(C(=O)O)c4)NC3=O)o2)c([N+](=O)[O-])cc1C | 106 |  |  |  |
| CC(C)c1ccc(/C(=C2/C(=O)N(Cc3cccc(C(=O)O)c3)c3ccccc32)c2ccccc2)cc1 |  | 97 | 4 |  |
| COC(=O)c1cc(/N=C2/NC(=O)/C(=C/c3ccc(-c4cc(C)c(C)cc4[N+](=O)[O-])o3)S2)ccc1Cl | < 50 |  |  |  |
| CC(C)NC(=O)c1cccc(CN2C(=O)/C(=C(\c3ccccc3)c3ccc(Cl)cc3)c3ccccc32)c1 |  | 151 | 4.5 |  |
| O=C(O)c1cccc(CN2C(=O)/C(=C(\c3ccccc3)c3cccnc3)c3ccccc32)c1 |  | 96 | 3.2 |  |
| O=C1/C(=C(\c2ccccc2)c2ccc(Cl)cc2)c2ccccc2N1Cc1ccccc1 |  | 70 | 1 |  |
| Cc1cc(-c2ccc(/C=C3\S/C(=N\c4ccc(F)cc4)NC3=O)o2)c([N+](=O)[O-])cc1C | < 50 |  |  |  |
| O=C(O)c1cccc(CN2C(=O)/C(=C(\c3ccccc3)c3ccccc3OC(F)(F)F)c3ccccc32)c1 |  | 99 | 7.4 |  |
| N#Cc1c(O)c2c(-c3ccc(-c4ccccc4O)cc3)csc2[nH]c1=O |  |  |  | IC50 [8]: 3.2 µM; EC50 [9]: 0.8 µM |
| Cc1cc(-c2ccc(/C=C3\S/C(=N\c4ccccc4C(=O)O)NC3=O)o2)c([N+](=O)[O-])cc1C | 55 |  |  |  |
| CN(C)C(=N)NC(=N)N [METFORMIN] |  |  |  | Activity (Mus musculus): 0.5 mM |

Continued, in another order:

| Activity [1] [%] | Efficacy [2] [%] | EC50 (AMPK alpha2/beta1/gamma1) [µM] | Structure (SMILES) | other results |
| --- | --- | --- | --- | --- |
| < 50 |  |  | O=C1N/C(=N/c2ccc(Cl)c(C(=O)O)c2)S/C1=C\c1ccc(-c2ccccc2[N+](=O)[O-])o1 |  |
|  | < 50 | > 10 | CC(C)/C(=C1\C(=O)N(Cc2cccc(C(=O)O)c2)c2ccccc21)c1ccccc1 |  |
| 341 | 152 | 3.2 | O=C(O)c1cccc(CN2C(=O)/C(=C/c3ccc(-c4cccc([N+](=O)[O-])c4)o3)c3ccccc32)c1 | Activity (L6 [3]): Dose-dependent effect; Activity (L6 [4]): Dose-dependent effect; EC50 [5]: 2.1 µM |
|  | 122 | 4.8 | O=C(O)c1cccc(CN2C(=O)/C(=C/c3ccc(-c4ccc(F)c(Cl)c4)o3)c3ccccc32)c1 | Activity (L6 [3]): Dose-dependent effect; Activity (L6 [4]): Dose-dependent effect |
| < 50 |  |  | O=C1N/C(=N/c2ccc(Cl)c(C(=O)O)c2)S/C1=C\c1ccc(-c2ccccc2Cl)o1 |  |
| 176 |  |  | O=C1N/C(=N/c2ccc(Cl)c(C(=O)O)c2)S/C1=C\c1ccc(-c2cccc([N+](=O)[O-])c2)o1 |  |
|  | 227 | 9.9 | CC(C)/C(=C1\C(=O)N(Cc2cccc(C(=O)O)c2)c2ccccc21)c1ccc(Cl)cc1 |  |
|  | 105 | 5.9 | O=C(O)c1cccc(CN2C(=O)/C(=C(\c3ccccc3)c3ccc(F)c(Cl)c3)c3ccccc32)c1 |  |
|  | 101 | 1.8 | O=C(O)c1cccc(CN2C(=O)/C(=C(\c3ccccc3)c3ccccc3Cl)c3ccccc32)c1 |  |
